TbMetRS inhib: blocks T. brucei methionyl-tRNA synthetase activity; purified T. brucei MetRS, ATP depletion, Kinase-Glo luminescence; actives 0.4% (n = 360,000); inhibition, % at 11.9 µM; AID 624268;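 active means inhibition above a per-plate cutoff of the control wells' mean inhibition plus 3 SD, cut at about 5.5% in these data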
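Measured by: Kinase-Glo luciferase luminescence reporting remaining unconsumed ATP. Material: purified T. brucei MetRS enzyme. Doses: 11.9 µM compound single dose, 0.9% DMSO. Medium: HEPES buffer containing pyrophosphatase, BSA, spermine, DTT. Times: 15 min preincubation, 2 h reaction, all 25 °C. Reagent: methionine, ATP and bulk E. coli tRNA.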
A1 inh: inhibitors of the anti-apoptotic protein A1, read as caspase activation. caspase activation, % (no concentration beside the values). actives 0.066% (n = 330,000). AID 2462. MEF A1-2A-BIM cells, Caspase-Glo 3/7 luminescence, 3 h; percent of clofoctol response, vehicle zero;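 active means over half of replicate activation scores above 10%, or exactly half above 10 with the replicate mean above 10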
MC4R antagonist: blocks human MC4R cAMP signaling. P32245. MC4R-expressing cells, MTII-stimulated cAMP, LANCE TR-FRET. inhibition, % at 6.5 µM. actives 0.48% (n = 360,000). AID 540295;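 active means inhibition above its plate's cutoff, the mean of tested wells on that plate plus 3 SD, cut at about 29% in these data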
Target sequence (P32245 whole entry, looked up): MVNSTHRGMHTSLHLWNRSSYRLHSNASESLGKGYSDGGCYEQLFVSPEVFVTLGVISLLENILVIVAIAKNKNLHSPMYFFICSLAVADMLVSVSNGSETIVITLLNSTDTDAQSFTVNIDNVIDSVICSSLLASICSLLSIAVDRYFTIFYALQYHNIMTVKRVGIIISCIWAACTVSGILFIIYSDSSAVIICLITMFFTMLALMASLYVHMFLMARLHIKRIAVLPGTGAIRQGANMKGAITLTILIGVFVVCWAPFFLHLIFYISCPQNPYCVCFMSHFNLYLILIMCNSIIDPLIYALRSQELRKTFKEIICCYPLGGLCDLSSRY
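Material: U2OS-MC4R stable cell line | Reagent: Melanotan II challenge after compound preincubation | Doses: One concentration, 6.5 µM nominal | Incubation: 30-min compound preincubation, 1-h Melanotan II challenge, 1-h detection, room temperature | Signal: TR-FRET cAMP assay | Replicates: One well per compound, no replicates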
NLRP3 yeast inh: inhibitors of NALP3 inflammasome in yeast; Yeast reconstituted NLRP3/ASC/caspase-1, beta-gal luminescence, 24 h; inhibition, % at 10 µM; actives 0.39% (n = 330,000); AID 2825;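 active means inhibition of 50% or more; inactive means inhibition below 50%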
NALP1 yeast inh: NALP1 inhibition; S. cerevisiae NALP1/ASC/caspase-1 growth, X-gal OD620, 72 h; inhibition, % at 10 µM; actives 0.61% (n = 280,000); in the data active means inhibition mostly above about 24%, no sharp cut-off; inactive means mostly below about 32%
MC4R barr agon: human MC4R agonism via beta-arrestin; P32245; activation, % at 8.9 µM; actives 0.98% (n = 360,000); U2OS MC4R beta-arrestin complementation, luminescence; percent of melanotan II response, DMSO zero; AID 540308;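 active means activation above a per-plate cutoff, the mean activation of sample wells on that plate plus 3 SD, cut at about 8% in these data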
A number is an active result. Hits are enriched below; roughly 2.5% of the tested compounds scored in any of these assays.

Screening COc1ccc(CCN(C)CCCN2CC(c3ccccc3)CC2=O)cc1OC (centres undefined) returned TbMetRS inhib inactive, A1 inh inactive, MC4R antagonist inactive, NLRP3 yeast inh inactive, NALP1 yeast inh 22.5 and MC4R barr agon inactive.
CCn1c2ccccc2c2cc(/C=N/n3cnnc3)ccc21 was read as TbMetRS inhib inactive, A1 inh inactive, MC4R antagonist inactive, NLRP3 yeast inh inactive, NALP1 yeast inh inactive and MC4R barr agon inactive.
Screening COc1ccc(N(C(=O)Cn2nnc(-c3ccc(F)cc3)n2)C(C)C(=O)NC2CCCC2)cc1OC (centres undefined) returned TbMetRS inhib inactive, A1 inh inactive, MC4R antagonist inactive, NLRP3 yeast inh inactive, NALP1 yeast inh inactive and MC4R barr agon inactive.
For COc1cc(/C=N/NC(N)=S)cc(Br)c1OCc1ccccc1F the results were TbMetRS inhib inactive, A1 inh inactive, MC4R antagonist inactive, NLRP3 yeast inh inactive, NALP1 yeast inh inactive and MC4R barr agon 10.5.
`O=C(NN=C1CCCC1)c1cccs1` gave TbMetRS inhib inactive, A1 inh inactive, MC4R antagonist inactive, NLRP3 yeast inh inactive, NALP1 yeast inh inactive and MC4R barr agon inactive.
CCC(=O)NCCCOc1ccccc1 was read as TbMetRS inhib inactive, A1 inh inactive, MC4R antagonist inactive, NLRP3 yeast inh inactive, NALP1 yeast inh 26.9 and MC4R barr agon inactive.
For O=C(CCSCc1ccc(Cl)cc1)NCCc1ccccc1 the results were TbMetRS inhib inactive, A1 inh inactive, MC4R antagonist inactive, NLRP3 yeast inh inactive, NALP1 yeast inh inactive and MC4R barr agon inactive.
For CC(NC(=O)COC(=O)c1ccc2c(c1)S(=O)(=O)N=C1CCCCCN12)C12CC3CC(CC(C3)C1)C2 (centres undefined) the results were TbMetRS inhib inactive, A1 inh 7.2, MC4R antagonist inactive, NLRP3 yeast inh inactive, NALP1 yeast inh inactive and MC4R barr agon inactive.
Screening Cc1ccc(/C=N/NC(=O)CN2CCN(Cc3ccccc3)CC2)o1 returned TbMetRS inhib inactive, A1 inh inactive, MC4R antagonist inactive, NLRP3 yeast inh inactive, NALP1 yeast inh 44.8 and MC4R barr agon inactive.
Cc1ccc(-n2nnnc2SCC(=O)N2CCc3ccccc3C2)c(C)c1 was read as TbMetRS inhib inactive, A1 inh inactive, MC4R antagonist inactive, NLRP3 yeast inh inactive, NALP1 yeast inh inactive and MC4R barr agon inactive.
CCOc1ccc(NC(=O)COc2nsnc2N2CCCCC2)cc1 was read as TbMetRS inhib inactive, A1 inh inactive, MC4R antagonist inactive, NLRP3 yeast inh inactive, NALP1 yeast inh inactive and MC4R barr agon 9.0.
CCCCCOc1ccc(OC(=O)c2ccncc2)cc1 was read as TbMetRS inhib inactive, A1 inh inactive, MC4R antagonist inactive, NLRP3 yeast inh inactive, NALP1 yeast inh inactive and MC4R barr agon inactive.
`COc1ccc(C2Nc3ccccc3C(=O)N2c2ccc(F)cc2)cc1CSc1ccccn1` (centres undefined) gave TbMetRS inhib inactive, A1 inh inactive, MC4R antagonist inactive, NLRP3 yeast inh inactive, NALP1 yeast inh inactive and MC4R barr agon 33.0.
`CCOc1cc(C2/C(=C(\O)c3cc(C)ccc3C)C(=O)C(=O)N2CCN(C)C)ccc1O` (centres undefined) gave TbMetRS inhib inactive, A1 inh inactive, MC4R antagonist inactive, NLRP3 yeast inh inactive, NALP1 yeast inh 40.3 and MC4R barr agon inactive.
Screening COc1ccc2cc3cc(C(=O)NCCC(C)C)oc3nc2c1 returned TbMetRS inhib inactive, A1 inh inactive, MC4R antagonist inactive, NLRP3 yeast inh inactive, NALP1 yeast inh inactive and MC4R barr agon 8.8.
For O=C(CCC1COc2ccccc2O1)NC1CCCCC1 (centres undefined) the results were TbMetRS inhib inactive, A1 inh inactive, MC4R antagonist inactive, NLRP3 yeast inh inactive, NALP1 yeast inh 41 and MC4R barr agon inactive.
Screening C[C@H]1CN([C@@H](C)CO)S(=O)(=O)c2ccc(Br)cc2O[C@@H]1CN(C)C(=O)CCN1CCCCC1 returned TbMetRS inhib inactive, MC4R antagonist inactive and MC4R barr agon inactive.
Screening COC(=O)C1CCN(Cc2ccc(OCCCN3CCN(c4ccc([N+](=O)[O-])cc4)CC3)cc2)CC1 returned TbMetRS inhib inactive, A1 inh inactive, MC4R antagonist inactive, NLRP3 yeast inh inactive, NALP1 yeast inh 26 and MC4R barr agon inactive.
`O=C1N/C(=N/c2ccccn2)SC1Cc1ccccc1` (centres undefined) gave TbMetRS inhib inactive, A1 inh inactive, MC4R antagonist inactive, NLRP3 yeast inh inactive, NALP1 yeast inh inactive and MC4R barr agon inactive.
`Cn1cc([N+](=O)[O-])c(C(=O)Nc2ccc(-c3nc4ccccc4o3)cc2)n1` gave TbMetRS inhib inactive, A1 inh inactive, MC4R antagonist inactive, NLRP3 yeast inh inactive and MC4R barr agon 13.3.

High-throughput results (PubChem)
